Laboratory results published in BindingDB's records for doi:10.1021/jm060539t (Biogen Idec, 2006).

How the values were obtained:
Adenosine receptor A1 [1] = biological target: T1, Adenosine receptor A1 (Homo sapiens, UniProt P30542); experiment: Displacement of [125I]ABA from human adenosine A1 receptor
T1 sequence (P30542 whole entry): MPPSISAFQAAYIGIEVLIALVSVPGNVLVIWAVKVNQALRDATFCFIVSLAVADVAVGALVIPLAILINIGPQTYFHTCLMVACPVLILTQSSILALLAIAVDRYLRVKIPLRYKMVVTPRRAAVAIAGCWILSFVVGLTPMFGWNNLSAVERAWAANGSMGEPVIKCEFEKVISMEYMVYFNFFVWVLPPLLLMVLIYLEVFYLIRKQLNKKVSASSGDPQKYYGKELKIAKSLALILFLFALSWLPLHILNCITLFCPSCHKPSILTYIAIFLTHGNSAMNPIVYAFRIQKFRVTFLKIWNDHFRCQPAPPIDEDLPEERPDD

Adenosine receptor A3 = biological target: T2, Adenosine receptor A3 (Homo sapiens, UniProt P0DMS8); experiment: Displacement of [125I]ABA from human adenosine A3 receptor
T2 sequence (P0DMS8 whole entry): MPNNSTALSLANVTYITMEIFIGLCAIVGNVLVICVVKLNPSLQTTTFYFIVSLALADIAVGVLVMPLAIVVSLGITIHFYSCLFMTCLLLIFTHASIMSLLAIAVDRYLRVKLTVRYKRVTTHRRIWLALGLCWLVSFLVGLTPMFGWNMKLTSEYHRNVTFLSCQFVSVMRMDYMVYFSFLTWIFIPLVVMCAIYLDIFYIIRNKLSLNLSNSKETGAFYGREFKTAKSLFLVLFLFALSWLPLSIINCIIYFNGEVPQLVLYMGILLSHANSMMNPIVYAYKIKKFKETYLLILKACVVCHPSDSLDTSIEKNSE

Adenosine receptor A1 [2] = biological target: T3, Adenosine receptor A1 (Rattus norvegicus, UniProt P25099); experiment: Displacement of [3H]DPCPX from adenosine A1 receptor in rat cerebral cortex
T3 sequence (P25099 whole entry): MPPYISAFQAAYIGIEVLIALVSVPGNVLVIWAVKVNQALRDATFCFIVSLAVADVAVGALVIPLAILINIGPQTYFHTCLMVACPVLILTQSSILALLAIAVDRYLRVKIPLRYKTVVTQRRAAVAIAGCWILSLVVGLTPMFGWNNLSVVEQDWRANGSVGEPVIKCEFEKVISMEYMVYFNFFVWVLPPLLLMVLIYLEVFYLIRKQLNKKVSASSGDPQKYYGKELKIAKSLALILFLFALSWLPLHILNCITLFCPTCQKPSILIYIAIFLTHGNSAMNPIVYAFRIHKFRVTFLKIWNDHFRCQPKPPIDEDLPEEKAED
In short: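 Rat brain membranes (cerebral cortex for A1, striatum for A2A) homogenized in 10 mM EDTA/10 mM Na-HEPES pH 7.4 with protease inhibitors, washed, stored at -80 °C. 40-70 µg protein incubated in triplicate with radioligand plus seven competitor concentrations in HEPES/EDTA buffer with 2 units/mL adenosine deaminase, 2.5 h, 21 °C. A1: [3H]DPCPX 2 nM, nonspecific with 10 µM NECA; A2A: [3H]ZM241385 0.5-1.2 nM, nonspecific with 10 µM XAC. GF/C filtration; single-site fit, Cheng-Prusoff Ki.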

Structure (SMILES) | Ki (Adenosine receptor A1 [1]) | Ki (Adenosine receptor A3) | Ki (Adenosine receptor A1 [2])
CCCn1c2nc(C34CCC(O)(CC3)CC4)nc-2c2n(c1=O)C[C@@H](C(C)C)N2 [(R)-2-(4-hydroxybicyclo[2.2.2]octan-1-yl)-8-isopropyl-4-propyl-7,8-dihydro-1H-imidazo[1,2-g]purin-5(4H)-one] | 35 nM | > 10000 nM | 
CCCn1c2nc(C34CCC(O)(CC3)CC4)nc-2c2n(c1=O)CC[C@@H](C)N2 [(R)-2-(4-hydroxybicyclo[2.2.2]octan-1-yl)-9-methyl-4-propyl-8,9-dihydropyrimido[1,2-g]purin-5(1H,4H,7H)-one] |  |  | > 250 nM
CCCn1c2nc(C34CCC(CCC(=O)O)(CC3)CC4)nc-2c2n(c1=O)C[C@@H](C(C)C)N2 [(R)-3-(4-(8-isopropyl-5-oxo-4-propyl-4,5,7,8-tetrahydro-1H-imidazo[1,2-g]purin-2-yl)bicyclo[2.2.2]octan-1-yl)propanoic acid] |  | > 10000 nM | 
CCCn1c2nc(C34CCC(O)(CC3)CC4)nc-2c2n(c1=O)C[C@@H](CC)N2 [(R)-8-ethyl-2-(4-hydroxybicyclo[2.2.2]octan-1-yl)-4-propyl-7,8-dihydro-1H-imidazo[1,2-g]purin-5(4H)-one] |  | > 10000 nM | 
CCCn1c2nc(C34CCC(O)(CC3)CC4)nc-2c2n(c1=O)CC[C@@H](CC)N2 [(R)-9-ethyl-2-(4-hydroxybicyclo[2.2.2]octan-1-yl)-4-propyl-8,9-dihydropyrimido[1,2-g]purin-5(1H,4H,7H)-one] |  |  | > 250 nM
CCCn1c2nc(C34CCC(O)(CC3)CC4)nc-2c2n(c1=O)C[C@H](CC)N2 [(S)-8-ethyl-2-(4-hydroxybicyclo[2.2.2]octan-1-yl)-4-propyl-7,8-dihydro-1H-imidazo[1,2-g]purin-5(4H)-one] |  |  | > 100 nM
